# ChEMBL document CHEMBL3259640 (J Med Chem, 2014)
# The source made the active and inactive calls. The calls are words filed in the database; no cut-off is given here.
# What was measured:
# K562 = assay: Antiproliferative activity against human K562 cells assessed as cell viability after 96 hrs by CellTiter96 assay; format: functional, cell-based; settings: K562, 96 h
# [1] = Volume of distribution in Sprague-Dawley rat at 2 mg/kg, iv compound formulated with 5% DMSO, 10% cremophor and 85% water by LC-MS/MS analysis; format: ADME, organism-based; set-up: dose 2 mg/kg, route intravenous; settings: in vivo
# Method in brief: (§1)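 Male Sprague–Dawley rats, n = 3. Blood drawn by preimplanted catheter over 24 h; plasma separated at 4 °C and deproteinated with acetonitrile. Drug measured by LC–MS/MS; parameters obtained by noncompartmental analysis.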
# [2] = Oral bioavailability in Sprague-Dawley rat at 20 mg/kg compound formulated with 1% methylcellulose in water by LC-MS/MS analysis; format: ADME, organism-based; settings: in vivo; method in brief: as §1
# [3] = Oral bioavailability in Sprague-Dawley rat at 20 mg/kg compound formulated with 5% DMSO, 10% cremophor and 85% water by LC-MS/MS analysis; format: ADME, organism-based; settings: in vivo
# MDA-MB-231 = assay: Antitumor activity against human MDA-MB-231 cells xenografted in BALB/c nu/nu mouse assessed as tumor volume at 150 mg/kg, po bid for 28 days administered via gavage relative to control; format: functional
# Method in brief: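 Female BALB/c nu/nu mice, 5–8 weeks old, implanted subcutaneously in the right flank with 1 × 10⁷ MDA-MB-231 cells in matrigel. Dosing began at about 100 mm³ mean tumour volume; 5 mice/group. Arms: vehicle (5% DMSO, 10% Cremophor in water) IV once daily, 20 mg/kg IV once daily, or 150 mg/kg PO twice daily, for 28 days. Caliper volumes and body weight every 2 days; T/C on day 28.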
# [4] = target: T1, Kinetochore protein NDC80 homolog (Homo sapiens) (UniProt O14777); assay: Inhibition of Hec1/Nek2 interaction in human MDA-MB-468 cells assessed as induction of Nek2 degradation at 100 nM by western blot analysis; format: cell-based
# T1 sequence (whole entry): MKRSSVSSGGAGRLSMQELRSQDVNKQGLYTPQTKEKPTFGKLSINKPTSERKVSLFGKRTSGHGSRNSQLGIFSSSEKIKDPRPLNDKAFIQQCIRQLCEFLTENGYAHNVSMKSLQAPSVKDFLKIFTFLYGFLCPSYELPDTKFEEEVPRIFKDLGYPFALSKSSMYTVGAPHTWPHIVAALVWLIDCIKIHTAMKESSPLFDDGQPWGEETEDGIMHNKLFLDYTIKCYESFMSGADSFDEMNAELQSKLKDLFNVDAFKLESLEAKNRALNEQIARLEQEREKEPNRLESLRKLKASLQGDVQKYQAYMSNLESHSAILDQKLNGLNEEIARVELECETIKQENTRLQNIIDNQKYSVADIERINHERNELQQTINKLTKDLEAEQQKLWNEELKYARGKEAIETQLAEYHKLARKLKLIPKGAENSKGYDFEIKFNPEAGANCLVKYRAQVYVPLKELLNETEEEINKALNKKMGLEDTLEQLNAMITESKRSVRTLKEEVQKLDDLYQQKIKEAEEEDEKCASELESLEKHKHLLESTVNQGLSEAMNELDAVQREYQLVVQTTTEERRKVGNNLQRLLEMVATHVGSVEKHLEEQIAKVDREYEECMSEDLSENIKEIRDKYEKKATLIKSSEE
# Method in brief: (§2)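 MDA-MB-468 cells treated with compound at 100 nM, with or without MG132 at 500 nM. Lysates made in SDS sample buffer, run on SDS-PAGE and blotted to PVDF. Primary antibodies applied in 3% BSA-TBST, with HRP secondaries and enhanced chemiluminescence detection for Hec1 and Nek2.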
# [5] = target: T1, Kinetochore protein NDC80 homolog (Homo sapiens); assay: Inhibition of Hec1/Nek2 interaction in human MDA-MB-468 cells assessed as induction of Nek2 degradation at 100 nM by western blot analysis in presence of 500 nM proteasome inhibition MG132; format: cell-based; method in brief: as §2
# MDA-MB-468 [6] = assay: Induction of mitotic abnormalities in human MDA-MB-468 cells assessed as increase in proportion of cells displaying multipolar spindles after 48 hrs by immunofluorescent staining based microscopy; format: functional, cell-based
# MDA-MB-468 [7] = assay: Induction of mitotic abnormalities in human MDA-MB-468 cells assessed as proportion of cells displaying multipolar spindles at 10 nM after 48 hrs by immunofluorescent staining based microscopy (reference value: […]); format: functional
# MDA-MB-468 [8] = assay: Induction of mitotic abnormalities in human MDA-MB-468 cells assessed as proportion of cells displaying multipolar spindles at 100 nM after 48 hrs by immunofluorescent staining based microscopy (reference value: […]); format: functional
# HeLa [9] = assay: Induction of apoptosis in human HeLa cells assessed as increase in cleaved PARP level at 1 uM after 24 to 48 hrs by western blot analysis; format: functional, cell-based
# Method in brief: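 HeLa cells given 1.0 μM compound, DMSO, or paclitaxel 100 nM for 24 and 48 h. Lysates made in SDS sample buffer, run on SDS-PAGE and transferred to PVDF. Blots probed for cleaved caspase-3, cleaved PARP, Bcl-2, Mcl-1 and XIAP, with actin as loading control, and detected by HRP-linked ECL.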
# HeLa [10] = assay: Growth inhibition of human HeLa cells; format: functional
# COLO 205 = assay: Growth inhibition of human COLO205 cells; format: functional
# T47D = assay: Growth inhibition of human T47D cells; format: functional
# [11] = Growth inhibition of human HAoSMC cells; format: cell-based
# [12] = target: Serine/threonine-protein kinase Nek2 (Homo sapiens, UniProt P51955); assay: Inhibition of Nek2 (unknown origin)
# [13] = target: Phosphatidylinositol 4,5-bisphosphate 3-kinase catalytic subunit alpha isoform (Homo sapiens, UniProt P42336); assay: Inhibition of PI3K alpha (unknown origin) assessed as [33P] incorporation in substrate by TopCount microplate scintillation counting analysis
# [14] = target: Vascular endothelial growth factor receptor 2 (Homo sapiens, UniProt P35968); assay: Inhibition of VEGFR2 (unknown origin) assessed as [33P] incorporation in substrate by TopCount microplate scintillation counting analysis
# [15] = target: Fibroblast growth factor receptor 1 (Homo sapiens, UniProt P11362); assay: Inhibition of FGFR1 (unknown origin) assessed as [33P] incorporation in substrate by TopCount microplate scintillation counting analysis
# [16] = target: Epidermal growth factor receptor (Homo sapiens, UniProt P00533); assay: Inhibition of EGFR (unknown origin) assessed as [33P] incorporation in substrate by TopCount microplate scintillation counting analysis
# [17] = target: Epidermal growth factor receptor (Homo sapiens, UniProt P00533, T790M); assay: Inhibition of EGFR T790M mutant (unknown origin) assessed as [33P] incorporation in substrate by TopCount microplate scintillation counting analysis; format: protein assay
# [18] = target: RAF proto-oncogene serine/threonine-protein kinase (Homo sapiens, UniProt P04049); assay: Inhibition of C-Raf (unknown origin) assessed as [33P] incorporation in substrate by TopCount microplate scintillation counting analysis
# [19] = target: Hepatocyte growth factor receptor (Homo sapiens, UniProt P08581); assay: Inhibition of MET (unknown origin) assessed as [33P] incorporation in substrate by TopCount microplate scintillation counting analysis
# [20] = target: Voltage-gated inwardly rectifying potassium channel KCNH2 (Homo sapiens, UniProt Q12809); assay: Displacement of [3H]astemizole from human ERG after 60 mins by competitive binding assay
# Sequence of Voltage-gated inwardly rectifying potassium channel KCNH2 (Q12809 whole entry): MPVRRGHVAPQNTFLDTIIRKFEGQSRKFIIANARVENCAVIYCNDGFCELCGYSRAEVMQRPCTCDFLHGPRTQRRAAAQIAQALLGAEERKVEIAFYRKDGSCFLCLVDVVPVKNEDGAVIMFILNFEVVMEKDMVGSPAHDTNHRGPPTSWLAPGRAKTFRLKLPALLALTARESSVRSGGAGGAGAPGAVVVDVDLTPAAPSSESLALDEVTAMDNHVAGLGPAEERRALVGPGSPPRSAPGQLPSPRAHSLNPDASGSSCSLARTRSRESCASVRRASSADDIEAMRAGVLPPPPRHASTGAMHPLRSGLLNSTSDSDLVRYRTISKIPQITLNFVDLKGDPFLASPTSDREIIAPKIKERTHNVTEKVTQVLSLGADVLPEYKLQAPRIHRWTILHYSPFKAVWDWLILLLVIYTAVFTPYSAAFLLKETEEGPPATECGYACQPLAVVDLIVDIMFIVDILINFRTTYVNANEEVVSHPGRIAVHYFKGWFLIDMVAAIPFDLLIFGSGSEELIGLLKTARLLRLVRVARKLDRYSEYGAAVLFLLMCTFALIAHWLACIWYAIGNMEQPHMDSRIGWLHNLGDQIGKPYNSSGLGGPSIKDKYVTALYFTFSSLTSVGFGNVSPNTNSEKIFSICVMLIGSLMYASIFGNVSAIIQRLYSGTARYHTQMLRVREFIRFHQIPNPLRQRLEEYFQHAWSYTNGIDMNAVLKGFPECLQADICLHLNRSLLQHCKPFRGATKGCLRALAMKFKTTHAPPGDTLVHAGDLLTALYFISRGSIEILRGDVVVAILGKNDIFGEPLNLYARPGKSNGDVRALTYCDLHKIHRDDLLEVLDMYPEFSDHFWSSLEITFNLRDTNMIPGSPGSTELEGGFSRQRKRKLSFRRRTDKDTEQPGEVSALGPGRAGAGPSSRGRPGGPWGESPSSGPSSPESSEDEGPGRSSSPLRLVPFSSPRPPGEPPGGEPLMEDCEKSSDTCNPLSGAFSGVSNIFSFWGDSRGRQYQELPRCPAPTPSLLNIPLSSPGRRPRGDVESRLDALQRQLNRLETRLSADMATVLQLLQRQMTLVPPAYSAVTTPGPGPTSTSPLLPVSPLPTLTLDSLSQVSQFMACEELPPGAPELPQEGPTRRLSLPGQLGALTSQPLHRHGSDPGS
# Sequence of Fibroblast growth factor receptor 1 (P11362 whole entry): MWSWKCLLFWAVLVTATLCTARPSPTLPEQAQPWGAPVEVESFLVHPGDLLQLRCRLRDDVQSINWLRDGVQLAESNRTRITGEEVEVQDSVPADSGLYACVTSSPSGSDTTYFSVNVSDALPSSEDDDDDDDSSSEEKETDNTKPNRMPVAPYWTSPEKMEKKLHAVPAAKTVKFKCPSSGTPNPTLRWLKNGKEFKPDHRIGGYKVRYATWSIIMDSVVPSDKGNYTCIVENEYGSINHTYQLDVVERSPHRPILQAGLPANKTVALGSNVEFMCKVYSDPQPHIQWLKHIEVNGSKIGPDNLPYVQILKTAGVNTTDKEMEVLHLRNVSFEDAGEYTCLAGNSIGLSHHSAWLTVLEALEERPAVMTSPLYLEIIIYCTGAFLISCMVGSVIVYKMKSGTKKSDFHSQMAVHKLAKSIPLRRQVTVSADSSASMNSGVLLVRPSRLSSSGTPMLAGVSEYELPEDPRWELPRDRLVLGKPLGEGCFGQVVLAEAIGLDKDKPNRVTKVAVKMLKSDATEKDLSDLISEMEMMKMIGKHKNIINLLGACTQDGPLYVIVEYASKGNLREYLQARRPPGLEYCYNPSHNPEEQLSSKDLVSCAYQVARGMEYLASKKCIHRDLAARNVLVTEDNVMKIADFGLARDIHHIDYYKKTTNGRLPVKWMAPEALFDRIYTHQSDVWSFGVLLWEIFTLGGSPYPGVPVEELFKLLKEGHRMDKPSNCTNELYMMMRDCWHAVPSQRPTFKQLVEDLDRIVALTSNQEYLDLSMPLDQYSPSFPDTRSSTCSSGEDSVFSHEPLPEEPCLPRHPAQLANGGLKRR
# Sequence of Hepatocyte growth factor receptor (P08581 whole entry): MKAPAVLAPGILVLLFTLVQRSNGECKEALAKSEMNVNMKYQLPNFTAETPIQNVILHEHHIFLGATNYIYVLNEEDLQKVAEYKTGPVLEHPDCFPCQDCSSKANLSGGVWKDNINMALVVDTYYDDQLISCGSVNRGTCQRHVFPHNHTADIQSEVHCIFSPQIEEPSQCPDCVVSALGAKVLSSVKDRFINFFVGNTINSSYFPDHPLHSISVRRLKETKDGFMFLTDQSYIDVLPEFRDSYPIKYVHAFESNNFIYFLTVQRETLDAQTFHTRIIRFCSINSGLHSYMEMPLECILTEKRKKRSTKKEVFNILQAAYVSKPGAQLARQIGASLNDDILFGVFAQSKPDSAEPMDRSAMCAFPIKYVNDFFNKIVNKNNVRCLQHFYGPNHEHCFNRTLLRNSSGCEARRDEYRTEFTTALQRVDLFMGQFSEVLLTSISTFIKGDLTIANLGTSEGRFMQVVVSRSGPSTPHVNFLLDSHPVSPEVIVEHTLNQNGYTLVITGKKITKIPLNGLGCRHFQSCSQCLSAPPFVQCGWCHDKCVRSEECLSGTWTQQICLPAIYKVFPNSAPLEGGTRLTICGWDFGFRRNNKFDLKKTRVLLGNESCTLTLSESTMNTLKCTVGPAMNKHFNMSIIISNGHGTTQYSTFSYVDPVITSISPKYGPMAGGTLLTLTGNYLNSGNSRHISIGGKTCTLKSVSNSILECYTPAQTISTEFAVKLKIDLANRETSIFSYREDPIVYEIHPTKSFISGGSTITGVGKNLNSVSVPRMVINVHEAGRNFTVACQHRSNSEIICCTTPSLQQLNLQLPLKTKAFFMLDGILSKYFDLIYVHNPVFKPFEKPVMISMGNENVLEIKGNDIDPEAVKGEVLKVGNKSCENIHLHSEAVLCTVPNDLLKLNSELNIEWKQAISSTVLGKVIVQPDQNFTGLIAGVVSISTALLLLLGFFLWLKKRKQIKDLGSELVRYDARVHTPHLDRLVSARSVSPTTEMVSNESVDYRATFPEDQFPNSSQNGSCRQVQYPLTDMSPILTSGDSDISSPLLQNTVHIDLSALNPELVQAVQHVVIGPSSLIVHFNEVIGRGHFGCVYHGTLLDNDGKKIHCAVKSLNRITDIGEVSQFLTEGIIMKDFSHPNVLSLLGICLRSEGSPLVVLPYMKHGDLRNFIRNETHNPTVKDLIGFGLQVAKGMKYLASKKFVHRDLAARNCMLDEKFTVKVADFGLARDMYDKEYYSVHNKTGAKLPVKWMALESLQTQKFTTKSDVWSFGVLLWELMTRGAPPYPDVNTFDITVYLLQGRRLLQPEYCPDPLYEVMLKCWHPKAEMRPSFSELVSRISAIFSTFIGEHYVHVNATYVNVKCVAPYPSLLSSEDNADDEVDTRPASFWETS
# Sequence of Phosphatidylinositol 4,5-bisphosphate 3-kinase catalytic subunit alpha isoform (P42336 whole entry, canonical isoform): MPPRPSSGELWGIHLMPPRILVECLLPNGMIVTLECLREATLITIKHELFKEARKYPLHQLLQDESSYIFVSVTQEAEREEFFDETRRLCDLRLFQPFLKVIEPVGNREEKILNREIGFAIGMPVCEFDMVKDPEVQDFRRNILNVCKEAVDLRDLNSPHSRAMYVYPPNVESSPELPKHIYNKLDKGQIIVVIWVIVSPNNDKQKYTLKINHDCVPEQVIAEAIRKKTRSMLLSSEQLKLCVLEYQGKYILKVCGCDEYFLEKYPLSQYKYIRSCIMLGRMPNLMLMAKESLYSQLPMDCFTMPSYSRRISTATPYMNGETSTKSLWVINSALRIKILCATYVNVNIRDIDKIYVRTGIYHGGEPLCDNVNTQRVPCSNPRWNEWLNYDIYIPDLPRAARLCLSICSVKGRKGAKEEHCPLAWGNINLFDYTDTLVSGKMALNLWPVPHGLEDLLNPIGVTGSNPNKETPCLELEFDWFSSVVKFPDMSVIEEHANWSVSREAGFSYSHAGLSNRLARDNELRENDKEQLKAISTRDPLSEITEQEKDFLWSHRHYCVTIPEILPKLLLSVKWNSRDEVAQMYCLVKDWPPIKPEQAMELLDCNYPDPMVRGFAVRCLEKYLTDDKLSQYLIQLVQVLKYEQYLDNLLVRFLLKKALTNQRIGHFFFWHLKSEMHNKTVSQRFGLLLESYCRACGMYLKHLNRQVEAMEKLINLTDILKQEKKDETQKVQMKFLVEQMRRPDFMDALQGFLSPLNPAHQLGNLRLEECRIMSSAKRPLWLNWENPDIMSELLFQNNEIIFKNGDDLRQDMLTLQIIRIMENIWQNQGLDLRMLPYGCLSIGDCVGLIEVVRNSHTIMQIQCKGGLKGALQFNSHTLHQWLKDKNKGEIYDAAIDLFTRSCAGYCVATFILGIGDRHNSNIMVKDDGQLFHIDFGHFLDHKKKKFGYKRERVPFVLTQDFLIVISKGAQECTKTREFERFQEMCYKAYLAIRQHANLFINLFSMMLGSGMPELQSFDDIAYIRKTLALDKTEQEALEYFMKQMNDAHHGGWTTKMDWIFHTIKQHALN
# Sequence of RAF proto-oncogene serine/threonine-protein kinase (P04049 whole entry): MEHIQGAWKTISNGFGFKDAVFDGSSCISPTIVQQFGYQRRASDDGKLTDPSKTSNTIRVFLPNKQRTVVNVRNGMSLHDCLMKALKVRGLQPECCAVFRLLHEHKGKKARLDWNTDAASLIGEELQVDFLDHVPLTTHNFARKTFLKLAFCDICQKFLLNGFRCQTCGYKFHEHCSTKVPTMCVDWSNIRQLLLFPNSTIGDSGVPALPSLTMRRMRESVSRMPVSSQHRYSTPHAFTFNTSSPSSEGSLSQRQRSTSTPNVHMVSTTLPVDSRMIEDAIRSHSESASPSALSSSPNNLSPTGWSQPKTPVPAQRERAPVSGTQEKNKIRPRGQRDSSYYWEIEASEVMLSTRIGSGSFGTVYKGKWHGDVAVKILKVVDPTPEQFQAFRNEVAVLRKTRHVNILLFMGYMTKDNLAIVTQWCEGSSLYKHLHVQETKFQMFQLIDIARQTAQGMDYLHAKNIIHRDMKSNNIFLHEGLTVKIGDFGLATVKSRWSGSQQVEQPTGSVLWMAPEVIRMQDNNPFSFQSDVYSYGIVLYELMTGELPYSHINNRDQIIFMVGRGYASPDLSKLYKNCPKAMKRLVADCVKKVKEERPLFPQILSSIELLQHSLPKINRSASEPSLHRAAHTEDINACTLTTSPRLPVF
compound,measurement,setting,value
COc1ccc(Oc2cc(C)c(-c3csc(NC(=O)c4ccnc(F)c4)n3)c(C)c2)cc1,IC50,K562,16.3 nM
same,Vd,[1],0.948 L/kg
same,bioavailability,[2],4.6%
same,bioavailability,[3],22.7%
same,T/C,MDA-MB-231,57%
same,Activity,[4],Active
same,Activity,[5],inactive
same,Activity,MDA-MB-468 [6],Dose-dependent effect
same,Activity,MDA-MB-468 [7],16.9%
same,Activity,MDA-MB-468 [8],29.1%
same,Activity,HeLa [9],Active
same,GI50,HeLa [10],22.8 nM
same,GI50,COLO 205,35.4 nM
same,GI50,T47D,377 nM
same,GI50,[11],> 9 µM
same,IC50,[12],> 10 µM
same,IC50,[13],> 10 µM
same,IC50,[14],> 10 µM
same,IC50,[15],> 10 µM
same,IC50,[16],> 10 µM
same,IC50,[17],> 10 µM
same,IC50,[18],> 10 µM
same,IC50,[19],> 10 µM
same,IC50,[20],> 10 µM
